RTF Ca sens inh: cardiac RTF calcium desensitization. actives 0.12% (n = 340,000). inhibition, % at 7.15 µM. IANBD-labeled cardiac RTF, Ca2+ fluorescence. P19429+P45379;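 active = inhibition above the mean inhibition of all tested compounds plus 3 SD, cut at about 17% in these data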;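 note: assay run at fixed EC70 calcium of 1.6 mM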
CRFBP-R2 block: blocks CRF-induced signaling of the CRF-BP/CRF-R2 complex | actives 0.59% (n = 350,000) | AID 588475 | HEK293 CRF-R2/CRF-BP, CRF-induced calcium fluorescence | inhibition, % at 11.8 µM;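 active = inhibition of the ligand-induced calcium signal above about 50% at the single tested concentration, limit read from the data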
CRFR2-BP ag: agonists of human CRF-binding protein/CRF-R2 receptor complex. HEK293 CRF-R2/CRF-BP, calcium dye fluorescence (FLIPR); percent of saturating CRF peptide response. activation, % at 13.2 µM. actives 0.46% (n = 350,000);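 active = activation of at least 50%, plus an integration ratio under a set limit after plate pattern correction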;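 note: plate controls were neutral control wells without compound for no effect and CRF at EC100 for full effect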
cardiac RTF act: cardiac RTF calcium sensitization; P19429+P45379; IANBD-labeled TnC RTF fluorescence at EC20 calcium; 0% EC20 calcium, 100% full calcium; activation, % at 7.2 µM; actives 0.24% (n = 340,000);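 active = activation above the mean over all tested compounds plus 3 SD, cut at about 30% in these data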;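 note: rise in fluorescence read as greater calcium sensitivity of cardiac thin filaments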
DDE Tn7 FP inh: inhibitors of Tn7 peptide binding to human fibrin DD(E). inhibition, % at 8.3 µM. P02675. actives 0.13% (n = 370,000). FP displacement of FITC-Tn7 peptide from fibrin DD(E); 0% = median of compound wells per plate;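 active = inhibition above the mean of compounds falling within the control limits plus 3 SD of them, cut at about 14% in these data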;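 note: 0% = plate median of compound wells and 100% = 10 µM Aha-Tn7 peptide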
Target sequence (P02675 whole entry, looked up): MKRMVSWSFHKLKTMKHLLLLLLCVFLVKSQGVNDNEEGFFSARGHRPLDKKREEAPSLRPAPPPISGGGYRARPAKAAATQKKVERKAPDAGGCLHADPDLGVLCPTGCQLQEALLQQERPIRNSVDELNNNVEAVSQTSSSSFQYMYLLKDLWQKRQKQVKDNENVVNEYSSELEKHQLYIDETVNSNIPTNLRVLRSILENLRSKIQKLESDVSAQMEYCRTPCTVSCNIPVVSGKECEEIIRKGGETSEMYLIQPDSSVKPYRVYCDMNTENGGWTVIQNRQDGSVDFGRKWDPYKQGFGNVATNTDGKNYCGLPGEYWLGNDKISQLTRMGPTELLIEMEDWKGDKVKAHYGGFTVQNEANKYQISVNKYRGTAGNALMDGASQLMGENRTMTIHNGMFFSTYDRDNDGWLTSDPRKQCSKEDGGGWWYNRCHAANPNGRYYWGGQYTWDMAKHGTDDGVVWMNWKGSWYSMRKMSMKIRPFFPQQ
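Also added: labelled Tn7 tracer, 0.1 µM; Assay system: human fibrin DD(E) protein; Amount: 2 µM fibrin DD(E); Schedule: 10 min compound pre-incubation, 3 h probe incubation at room temperature; Repeats: one replicate per compound; Read-out basis: percent inhibition; Measured by: fluorescence polarization of the labelled Tn7 tracer.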
Tn6 DDE FP: DD(E)-Tn6 binding inhibition, primary FP screen; actives 0.21% (n = 370,000); Fibrin DD(E) TRITC-Tn6 fluorescence polarization displacement; AID 720509; inhibition, % at 8.3 µM;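 active = inhibition above a per-campaign cutoff: mean of compounds within control limits plus 3 SD, cut at about 15% in these data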;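 note: 0% = median of all compound wells on the plate and 100% = blocking peptide control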
The depositor's hits bear a star; nt = not tested or not shown; + = active, no number. Rows were chosen to be rich in hits. Some 1.4% of all compounds tested hit in one or more screens of this group.

SMILES	RTF Ca sens inh	CRFBP-R2 block	CRFR2-BP ag	cardiac RTF act	DDE Tn7 FP inh	Tn6 DDE FP
CCOC(=O)N(C)c1c(CC)nc2c(OCc3cc(Cl)cc(Cl)c3)cccn12	nt	nt	nt	nt	4	-4
Cc1occc1C(=O)NNC(=S)NC(=O)COc1ccc(Cl)cc1Cl	1	-251	230*	3	-3	-1
NC(=O)NC(=O)COC(=O)c1cccc(NS(=O)(=O)/C=C/c2ccccc2)c1	-4	-1	0	38*	-3	2
CNc1cncc(-c2cccc(OC)c2F)n1	nt	nt	nt	nt	-1	-1
CC12CC3CC(C)(C1)CC(C(=O)NNC(=O)c1ccncc1)(C3)C2	0	66*	0	0	-3	-1
COc1ccc(S(=O)(=O)N2CCCCCC2)cc1NC(=O)c1ccccc1F	5	38	10	0	-7	-7
O=C(C[C@@H]1C/C=C/CC[C@H](Cc2ccc(F)cc2)C(=O)O[C@H](c2ccccc2)CNC1=O)NCCO	4	-2	4	0	-1	-1
CCc1ccccc1NC(=O)CC(=O)Nc1ccccc1CC	-5	-18	-4	1	6	5
Cc1nc2c(OCCC3CCCCC3)cccn2c1N(C)C(=O)CCC1CCCC1	nt	nt	nt	nt	0	1
CCC/C(C#Cc1cc(OC)cc(OC)c1)=C1/c2ccccc2C(=O)N1c1ccccc1	-5	7	1	8	-7	-9
O=C(C[C@H]1C/C=C\C[C@@H](Cc2ccc(F)cc2)C(=O)O[C@H](c2ccccc2)CNC1=O)NCCO	5	84*	1	3	2	5
O=C(NCc1ccco1)C(c1ccccc1)N(CC1CCCO1)C(=O)Cn1nnc2ccccc21 (stereo not given)	1	1	-5	-2	-5	0
O=C(OCCN1CCN(C2CN(Cc3cn(Cc4ccccc4Cl)nn3)S(=O)(=O)C2)CC1)c1cc2ccccc2o1 (stereo not given)	nt	nt	nt	nt	4	-1
COc1ccc(S(=O)(=O)N(C)CC(=O)NCc2ccc3c(c2)OCO3)cc1	-12	-1	-1	2	3	7
CCCCNC(=O)O[C@H]1CC[C@@]23CCCN2C(=O)CCC[C@H]3[C@H]1C	nt	nt	nt	nt	5	7
CCOP(=O)(c1ccccc1)C(O)c1ccc(F)cc1 (stereo not given)	-3	-7	4	4	2	9
CCN1C/C(=C/c2ccc(N3CCOCC3)cc2)C(=O)/C(=C/c2ccc(N3CCOCC3)cc2)C1	-22	-126	114*	27	0	-2
Cc1cc(C)cc(-n2c(C)cc(/C=C3\C(=N)N4N=C(CC(C)C)SC4=NC3=O)c2C)c1	4	-20	60*	1	-5	-6
Nc1c(C(=O)N2CCOCC2)sc2nc3c(cc12)CCCC3	-13	-4	-1	-4	-1	-6
CCOC(=O)c1c(CC(C)C)csc1N	-6	55*	-3	-7	-5	0
CC(=O)Nc1ccc(NC2=C(Cl)C(=O)c3ccccc3C2=O)cc1	nt	+	-3	nt	-7	10
COc1ccc(C(=O)NCCS(=O)(=O)N(C)C2CCCCC2)cc1	4	51*	37	4	0	-1
Cc1ccccc1Cn1cc(CN2[C@@H](CC(C)C)COc3cc(Br)ccc3S2(=O)=O)nn1	nt	nt	nt	nt	-2	-2
Cc1[nH]c2ccccc2c1SCc1nnc(SCc2ccccc2)n1C	-6	115*	-3	1	-10	-2
Cc1ccc2c(CC(=O)Nc3ccc(N4CCN(C)CC4)cc3C)coc2c1	-7	6	-1	1	-10	2
SMILES	RTF Ca sens inh	CRFBP-R2 block	CRFR2-BP ag	cardiac RTF act	DDE Tn7 FP inh	Tn6 DDE FP
Cc1csc(NC(=O)Cc2ccc(Br)cc2)n1	-6	63*	3	0	3	0
COc1ccc(C2C(C#N)=C(N)Oc3cc(O)ccc32)cc1 (stereo not given)	4	-7	2	-2	4	4
COc1c(F)c(F)c(C(=O)O)c(Nc2cccc(C)c2)c1F	nt	21	0	nt	8	0
CCCC(=O)N1CCC1(C)C(=O)Nc1cc(C)ccc1C (stereo not given)	nt	nt	nt	nt	0	-3
O=C(Nc1cccc(Oc2ccccc2)c1)c1ccc(-n2cncn2)c2ccoc12	nt	nt	nt	nt	1	-11
COc1cccc(CC2(CO)CCCN(Cc3cc4ccccc4[nH]3)C2)c1 (stereo not given)	-2	-118	120*	0	-5	5
FC(F)(F)c1ccccc1-c1nc(-c2ccncc2)no1	-4	57*	-1	-6	10	10
CC(C)C(=O)c1cc2c(cc1NC(=O)c1ccccc1)OCCO2	-4	-37	-2	31*	-4	0
CCC(CO)[n+]1c(C)cc(/C=C2\Sc3ccccc3N2Cc2ccccc2)cc1C (stereo not given)	-23	-103	77*	40*	-15	-3
Cc1ccccc1NC(=O)OC1CCC12CCC(c1ccccc1)CC2 (stereo not given)	nt	nt	nt	nt	-3	-2
Cc1cc2oc(=O)cc(-c3ccccc3)c2c(C)c1-c1ccc(O)cc1	1	50*	0	-3	-7	-1
C=CCSc1nnc(C)c(/C=C/Nc2ccc(Cl)cc2)n1	nt	-196	114*	nt	0	-8
CCN(CC)S(=O)(=O)c1ccc(C(=O)OCCN2C(=O)c3cccc4c(N5CCOCC5)ccc(c34)C2=O)cc1	-4	-243	184*	4	2	-1
CN(C)c1ccc(/C=C/c2cc[n+](C)cc2)cc1	-41	-68	33	47*	-29	8
CC(=O)c1cccc(S(=O)(=O)Nc2ccc3nc(C)sc3c2)c1	-3	1	-1	-2	6	-1
C[C@]12CCC(O)CC1CCC1C2CC[C@]2(C)C(c3cc(C(F)(F)F)n[nH]3)CCC12 (stereo not given in full)	0	-93	54*	-6	2	-3
COc1ccc(N2CCCN(CC(=O)Nc3ccc(Cl)c(Cl)c3)CC2)cc1	nt	nt	nt	nt	-1	-6
Cc1c(-c2ncn[nH]2)sc(C#N)c1-c1ccccc1	-1	59*	0	4	5	-2
Cn1c(=O)c2c(-c3ccccc3)n(-c3ccc(N)cc3)cc2n(C)c1=O	nt	nt	nt	nt	-6	12
Nc1nc(F)nc2c1ncn2[C@@H]1O[C@H](CO)[C@@H](O)[C@H]1O	-27	19	-1	5	-1	1
CC1=C(C(=O)N2CCCCCC2)CC(CC(=O)NCC2CCCCC2)C(=O)N1Cc1ccc(F)cc1 (stereo not given)	nt	nt	nt	nt	-1	2
C=CCn1c(SCc2ccc(C#N)cc2)nnc1-c1ccco1	nt	nt	nt	nt	4	2
